# Measurements pooled from the literature.
# pIC50: −log10 of the molar value.
# PTGS1: Prostaglandin G/H synthase 1 (PTGS1, Ovis aries, UniProt P05979)
# DRD1: D(1A) dopamine receptor (DRD1, Homo sapiens, UniProt P21728)
# BCHE: Cholinesterase (BCHE, Equus caballus, UniProt P81908)
# PTPN11: Tyrosine-protein phosphatase non-receptor type 11 (PTPN11, Homo sapiens, UniProt Q06124)
# Urease: Urease (Canavalia ensiformis, UniProt P07374)
# PTPN9: Tyrosine-protein phosphatase non-receptor type 9 (PTPN9, Homo sapiens, UniProt P43378)
# NTRK2: BDNF/NT-3 growth factors receptor (NTRK2, Homo sapiens, UniProt Q16620)
# SIRT3: NAD-dependent protein deacetylase sirtuin-3, mitochondrial (SIRT3, Homo sapiens, UniProt Q9NTG7)
# MAP3K9: Mitogen-activated protein kinase kinase kinase 9 (MAP3K9, Homo sapiens, UniProt P80192)
Compound,target,assay,system,conditions,pIC50
Cc1ccc(Nc2c(-c3ccc(S(C)(=O)=O)cc3)nc3cc(C)ccn23)cc1,PTGS1,"enzyme activity, inhibitor, fluorescence",,,4.47
CCCOc1c(O)cc(Br)c2c1CN1CCc3cc(OCC(F)F)c(O)cc3[C@@H]1C2,DRD1,"cAMP, antagonist, TR-FRET",,,6.73
OCCN1CCN(c2nccc(NCc3ccccc3)n2)CC1,BCHE,"enzyme activity, inhibitor",,,< 4.00
N[C@@H](Cc1ccccc1)C(=O)N[C@@H](CC(=O)O)C(=O)N[C@@H](Cc1ccccc1)C(=O)O,PTPN11,"enzyme activity, inhibitor, absorbance",,pH 7.4,4.01
CC(=O)N1C[C@@H](CCN2CCC(c3c[nH]c4ccccc34)CC2)c2ccccc21,"Sodium-dependent serotonin transporter (SLC6A4, Homo sapiens, UniProt P31645)","ligand displacement, radioligand",,cell membranes,6.74
O=Cc1ccc2[nH]ncc2c1,"Ribosomal protein S6 kinase alpha-3 (RPS6KA3, Homo sapiens, UniProt P51812, C436V)","enzyme activity, inhibitor",,,~3.46
O=C(O)C(=O)CC(=O)c1cccc(N(Cc2ccccc2)Cc2ccccc2)c1,PTPN11,"enzyme activity, inhibitor, absorbance",,pH 7,4.07
O=[N+]([O-])c1ccc(NC(=S)N2CCc3ccccc3C2)c(Cl)c1,Urease,"enzyme activity, inhibitor, absorbance",,,4.59
O=C(O)/C=C/c1ccc(-c2ccc(F)cc2)c(Cl)c1,PTPN11,"enzyme activity, inhibitor, fluorescence",,,5.68
CC1=C[C@@]2(C[C@H](C)[C@H]3CC=C(C)C(=O)[C@@H]3O2)OC1=O,PTPN11,"enzyme activity, inhibitor",,,< 3.30
Cc1c(Br)cc(NC(=O)NS(=O)(=O)O)cc1Br,PTPN9,"enzyme activity, inhibitor, absorbance",,,< 5.00
C[C@@H](N)COc1ccc(-c2cnc3ccc(N[C@H](C)c4cccc(F)c4)nn23)cc1,NTRK2,"enzyme activity, inhibitor",,,8.26
N[C@@H](Cc1ccccc1)C(=O)N[C@@H](Cc1ccccc1)C(=O)N[C@@H](CC(=O)O)C(=O)O,PTPN11,"enzyme activity, inhibitor, absorbance",,pH 7.4,3.94
CS(=O)(=O)c1ccc(-c2nc3ccccn3c2Nc2ccccc2)cc1,PTGS1,"enzyme activity, inhibitor, fluorescence",,,4.74
C=C(NC(=O)[C@H](CCCCNC(=S)CCCCCCCCCCCCC)NS(C)(=O)=O)C(=O)N[C@@H](CCCNC(=N)N)C(N)=O,SIRT3,"enzyme activity, inhibitor",,,5.43
c1ccc(CNc2ccnc(N3CCNCC3)n2)cc1,BCHE,"enzyme activity, inhibitor",,,< 4.00
CC(=O)NO,Urease,"enzyme activity, inhibitor",,,4.69
Cc1cc(Nc2cc(CN3CCOCC3)c3nc(C)c(Cc4ccc(Cl)cc4F)n3n2)n[nH]1,MAP3K9,"enzyme activity, inhibitor, TR-FRET",,,6.52
CCCCCCCCCCCCNC(=S)NCCCC[C@H](NS(C)(=O)=O)C(=O)N[C@H](C)C(=O)N[C@@H](CCCNC(=N)N)C(=O)N1CCOCC1,SIRT3,"enzyme activity, inhibitor",,,4.26
CCc1cc(/C(C)=N/OCc2ccc(C3CCCCC3)c(C(F)(F)F)c2)ccc1CN1CC(C(=O)O)C1,"Cytochrome P450 2B6 (CYP2B6, Homo sapiens, UniProt P20813)","enzyme activity, inhibitor","human, liver microsomes",20 min,< 6.22
Cc1ccc(NC(=O)c2ccc(C)c(C(F)(F)F)c2)cc1C#Cc1nn(C2CCC(O)CC2)c2ncnc(N)c12 (stereo not shown),NTRK2,"enzyme activity, inhibitor, radiometric",,,6.05
CC(C)(C)n1nc(-c2cnc3cc(OC4CC4)ccc3c2)c(C(N)=O)c1N,"Calcium/calmodulin-dependent protein kinase type 1D (CAMK1D, Homo sapiens, UniProt Q8IU85)",cell-free assay,,,< 5.00
CC(NC(=O)c1ccccc1/N=C/c1c(O)ccc2ccccc12)c1ccccc1 (stereo not shown),SIRT3,"enzyme activity, inhibitor, HPLC",,,3.82
CNC(=O)c1cc(Oc2ccc(NC(=O)Nc3cc(C(C)(C)C)nn3-c3ccc4ncccc4c3)c(F)c2)ccn1,"Mitogen-activated protein kinase kinase kinase 20 (MAP3K20, Homo sapiens, UniProt Q9NYL2)","enzyme activity, inhibitor, mass spectrometry",,,7.92
CC1=C[C@@]2(C[C@H](C)[C@H]3CC=C(CO)C(=O)[C@@H]3O2)OC1=O,PTPN11,"enzyme activity, inhibitor",,,4.32
COc1ccc2c(c1OCc1ccc(OC(F)(F)F)cc1)C[C@@H](C(=O)O)N(c1nc3ccc(F)cc3o1)C2,"Type-2 angiotensin II receptor (AGTR2, Homo sapiens, UniProt P50052)","cell-free assay, TR-FRET",,,6.80
CC[C@@H](C(=O)Nc1ccc(C(N)=O)c(F)c1)n1cc(OC)c(-c2cc(Cl)ccc2-n2cc(C(F)(F)F)nn2)cc1=O,"Coagulation factor VII (F7, Homo sapiens, UniProt P08709)","enzyme activity, inhibitor",,,5.72
[O-][S+]1CCN(c2nccc(NCc3ccccc3)n2)CC1,BCHE,"enzyme activity, inhibitor",,,< 4.00
N[C@@H](Cc1ccc(C(F)(F)P(=O)(O)O)cc1)C(=O)O,PTPN9,"enzyme activity, inhibitor, absorbance",,,1.94
CN1CCN(c2ccc(Nc3ncc4cc(C#N)c(=O)n(C5CCCC5)c4n3)cc2)CC1,MAP3K9,"enzyme activity, inhibitor",,,6.32
C[C@@H]1Cc2ccccc2N1C(=O)NCCCCN(C)[C@@H]1Cc2cccc3[nH]c(=O)n(c23)C1,DRD1,"ligand displacement, radioligand",,,< 5.00
O=C(NCCc1ccc(OP(=O)(O)O)c(OP(=O)(O)O)c1)OCC1c2ccccc2-c2ccccc21,"Signal transducer and activator of transcription 5A, SH2 (Homo sapiens, UniProt P42229)","ligand displacement, FP",,,4.49
O=C1Nc2ccccc2/C1=C1/Nc2ccccc2/C1=N\O,"Ribosomal protein S6 kinase alpha-3, N-terminal kinase domain (RPS6KA3, Homo sapiens, UniProt P51812)","enzyme activity, inhibitor, FP",,,6.00
Cc1ccn2c(Nc3ccccc3)c(-c3ccc(S(C)(=O)=O)cc3)nc2c1,PTGS1,"enzyme activity, inhibitor, fluorescence",,,4.26
